Measurements from ChEMBL document CHEMBL4732114, “Design and structural optimization of novel 2H-benzo[h]chromene derivatives that target AcrB and reverse bacterial multidrug resistance” (Eur J Med Chem, 2021).
Converted amounts (≈) assume the structure as drawn. The source made the active and inactive calls. The calls are words filed in the database; no cut-off is given here.

Tests used:
[1] = molecular target: T1, Multidrug efflux pump subunit AcrB (Escherichia coli (strain K12)) (UniProt P31224); assay: Inhibition of AcrB in multidrug-resistant Escherichia coli BW25113 assessed as potentiation of erythromycin-induced antibacterial activity by measuring erythromycin MIC at 32 ug/ml by checkerboard titration method (reference value: 64 ug/ml); details: dose 32.0 µg/ml
T1 sequence (whole entry): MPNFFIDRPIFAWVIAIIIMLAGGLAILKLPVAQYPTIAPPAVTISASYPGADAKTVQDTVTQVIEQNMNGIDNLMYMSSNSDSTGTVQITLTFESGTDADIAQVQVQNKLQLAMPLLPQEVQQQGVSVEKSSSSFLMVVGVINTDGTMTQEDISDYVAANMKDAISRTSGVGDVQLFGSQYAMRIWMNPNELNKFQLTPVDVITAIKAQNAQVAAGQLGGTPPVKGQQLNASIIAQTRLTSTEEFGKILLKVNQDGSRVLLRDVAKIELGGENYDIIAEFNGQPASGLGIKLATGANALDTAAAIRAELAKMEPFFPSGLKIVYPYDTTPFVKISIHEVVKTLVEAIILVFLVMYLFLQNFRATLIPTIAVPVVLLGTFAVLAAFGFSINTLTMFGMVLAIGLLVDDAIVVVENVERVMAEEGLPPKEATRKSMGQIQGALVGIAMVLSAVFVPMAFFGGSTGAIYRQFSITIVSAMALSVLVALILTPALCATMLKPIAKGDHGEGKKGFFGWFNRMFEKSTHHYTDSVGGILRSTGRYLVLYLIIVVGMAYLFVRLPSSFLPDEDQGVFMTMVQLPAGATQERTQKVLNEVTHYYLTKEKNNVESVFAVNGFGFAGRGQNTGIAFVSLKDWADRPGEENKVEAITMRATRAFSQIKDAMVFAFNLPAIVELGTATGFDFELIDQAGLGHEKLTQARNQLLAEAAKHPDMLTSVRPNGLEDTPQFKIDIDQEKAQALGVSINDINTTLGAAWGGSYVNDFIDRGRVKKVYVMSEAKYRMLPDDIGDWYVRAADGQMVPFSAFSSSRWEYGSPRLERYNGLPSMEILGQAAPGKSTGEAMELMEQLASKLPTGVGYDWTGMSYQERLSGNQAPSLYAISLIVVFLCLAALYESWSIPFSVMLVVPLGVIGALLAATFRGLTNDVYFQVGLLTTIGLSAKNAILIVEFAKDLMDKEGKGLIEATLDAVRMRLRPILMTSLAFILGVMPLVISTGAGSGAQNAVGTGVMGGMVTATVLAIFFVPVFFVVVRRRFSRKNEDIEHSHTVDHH

[2] = molecular target: T1, Multidrug efflux pump subunit AcrB (Escherichia coli (strain K12)); assay: Inhibition of AcrB in multidrug-resistant Escherichia coli BW25113 assessed as potentiation of chloramphenicol-induced antibacterial activity by measuring chloramphenicol MIC at 8 ug/ml by checkerboard titration method (reference value: 8 ug/ml); details: dose 8.0 µg/ml
[3] = Toxicity in multidrug-resistant Escherichia coli BW25113 harboring AcrB deletion mutant assessed as growth inhibition by two-fold broth dilution method
[4] = tested on: Cell membrane; assay: Induction of inner membrane permeabilization in wild type Escherichia coli BW25113 assessed as perturbation of proton motive force at 32 ug/ml measured after 10 mins in presence of CCCP and glucose by Di0C2(3) probe based fluorescence assay; details: escherichia coli bw25113, 10 min, dose 32 µg/ml
Procedure, shortened: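 Cell suspensions were left untreated or exposed to 8-128 µg/mL compound for 10 min. DiOC₂(3) was then added and fluorescence followed to a plateau. Cells were re-energized with 0.5% glucose, and the rise in fluorescence was read as membrane-potential build-up. CCCP was added last to dissipate the potential.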

[5] = Toxicity in multidrug-resistant Escherichia coli BW25113 assessed as growth inhibition by two-fold broth dilution method
[6] = molecular target: T1, Multidrug efflux pump subunit AcrB (Escherichia coli (strain K12)); assay: Inhibition of AcrB in multidrug-resistant Escherichia coli BW25113 assessed as potentiation of chloramphenicol-induced antibacterial activity by measuring chloramphenicol MIC at 16 ug/ml by checkerboard titration method (reference value: 8 ug/ml); details: dose 16.0 µg/ml
[7] = molecular target: T1, Multidrug efflux pump subunit AcrB (Escherichia coli (strain K12)); assay: Inhibition of AcrB in multidrug-resistant Escherichia coli BW25113 assessed as potentiation of chloramphenicol-induced antibacterial activity by measuring chloramphenicol MIC at 32 ug/ml by checkerboard titration method (reference value: 8 ug/ml); details: dose 32.0 µg/ml
[8] = molecular target: T1, Multidrug efflux pump subunit AcrB (Escherichia coli (strain K12)); assay: Inhibition of AcrB in multidrug-resistant Escherichia coli BW25113 assessed as potentiation of tetraphenylphosphonium-induced antibacterial activity by measuring tetraphenylphosphonium MIC at 16 ug/ml by checkerboard titration method (reference value: 1024 ug/ml); details: dose 16.0 µg/ml
[9] = molecular target: T1, Multidrug efflux pump subunit AcrB (Escherichia coli (strain K12)); assay: Inhibition of AcrB in multidrug-resistant Escherichia coli BW25113 assessed as potentiation of tetraphenylphosphonium-induced antibacterial activity by measuring tetraphenylphosphonium MIC at 8 ug/ml by checkerboard titration method (reference value: 1024 ug/ml); details: dose 8.0 µg/ml
[10] = tested on: Cell membrane; assay: Induction of outer membrane permeabilization in wild type Escherichia coli BW25113 assessed as increase in nitrocefin hydrolysis at 128 ug/ml in presence of CCCP by spectroscopic analysis; details: dose 128 µg/ml
Procedure, shortened: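 Intact E. coli were treated with 10 μM CCCP to block nitrocefin efflux, then given compound, nothing, or polymyxin B as permeabilizer control. Nitrocefin was added, and hydrolysis by periplasmic β-lactamase was followed as the rise in absorbance at 490 nm. Duplicate experiments were run on different days.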

[11] = molecular target: T1, Multidrug efflux pump subunit AcrB (Escherichia coli (strain K12)); assay: Inhibition of AcrB in multidrug-resistant Escherichia coli BW25113 assessed as potentiation of tetraphenylphosphonium-induced antibacterial activity by measuring tetraphenylphosphonium MIC at 32 ug/ml by checkerboard titration method (reference value: 1024 ug/ml); details: dose 32.0 µg/ml
[12] = molecular target: T1, Multidrug efflux pump subunit AcrB (Escherichia coli (strain K12)); assay: Inhibition of AcrB in multidrug-resistant Escherichia coli BW25113 assessed as potentiation of levofloxacin-induced antibacterial activity by measuring levofloxacin MIC at 32 ug/ml by checkerboard titration method (reference value: 0.06 ug/ml); details: dose 32.0 µg/ml
[13] = molecular target: T1, Multidrug efflux pump subunit AcrB (Escherichia coli (strain K12)); assay: Inhibition of AcrB in multidrug-resistant Escherichia coli BW25113 assessed as potentiation of levofloxacin-induced antibacterial activity by measuring levofloxacin MIC at 8 ug/ml by checkerboard titration method (reference value: 0.06 ug/ml); details: dose 8.0 µg/ml
[14] = molecular target: T1, Multidrug efflux pump subunit AcrB (Escherichia coli (strain K12)); assay: Inhibition of AcrB in multidrug-resistant Escherichia coli BW25113 assessed as potentiation of erythromycin-induced antibacterial activity by measuring erythromycin MIC at 8 ug/ml by checkerboard titration method (reference value: 64 ug/ml); details: dose 8.0 µg/ml
[15] = molecular target: T1, Multidrug efflux pump subunit AcrB (Escherichia coli (strain K12)); details: Escherichia coli BW25113; dose 16.0 µg/ml
[16] = molecular target: T1, Multidrug efflux pump subunit AcrB (Escherichia coli (strain K12)); assay: Inhibition of AcrB in multidrug-resistant Escherichia coli BW25113 assessed as potentiation of erythromycin-induced antibacterial activity by measuring erythromycin MIC at 16 ug/ml by checkerboard titration method (reference value: 64 ug/ml); details: dose 16.0 µg/ml
[17] = molecular target: T1, Multidrug efflux pump subunit AcrB (Escherichia coli (strain K12)); details: Escherichia coli BW25113; dose 8.0 µg/ml
[18] = molecular target: T1, Multidrug efflux pump subunit AcrB (Escherichia coli (strain K12)); details: Escherichia coli BW25113; dose 32.0 µg/ml
[19] = molecular target: T1, Multidrug efflux pump subunit AcrB (Escherichia coli (strain K12)); details: Escherichia coli BW25113; dose 128.0 µg/ml
[20] = molecular target: T1, Multidrug efflux pump subunit AcrB (Escherichia coli (strain K12)); assay: Inhibition of AcrB in multidrug-resistant Escherichia coli BW25113 assessed as potentiation of levofloxacin-induced antibacterial activity by measuring levofloxacin MIC at 16 ug/ml by checkerboard titration method (reference value: 0.06 ug/ml); details: dose 16.0 µg/ml
[21] = molecular target: T1, Multidrug efflux pump subunit AcrB (Escherichia coli (strain K12)); assay: Inhibition of AcrB in Escherichia coli BW25113 assessed as reduction in glucose-induced nile red efflux at 50 uM preincubated for 15 mins followed by nile red addition and incubated for 3 hrs in shaker in presence of CCCP by fluorimetric analysis; details: time 3.25 hrs
Procedure, shortened: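 Wild-type and AcrB-deleted cells were preloaded with Nile Red, with or without compound. Fluorescence was recorded, and efflux was triggered at 100 s with 0.2% glucose. Traces were compared with the deletion-strain level. Triplicate experiments used different cell batches.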

[22] = molecular target: T1, Multidrug efflux pump subunit AcrB (Escherichia coli (strain K12)); details: Escherichia coli BW25113; dose 64.0 µg/ml
[23] = tested on: Escherichia coli; assay: Antibacterial activity against multidrug-resistant Escherichia coli BW25113 harboring AcrB deletion mutant by two-fold broth dilution method; format: functional
Procedure, shortened: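 Two-fold broth dilution MIC against an isogenic BW25113 strain with AcrB deleted, run alongside the AcrB-expressing parent. The test was done to define sub-inhibitory levels for later checkerboard work.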

CC1(C)CCc2c(-c3nnco3)cc3c(OCc4ccc(F)cc4)cccc3c2O1
MIC [1]: 32 µg/mL | MIC [2]: 8 µg/mL | MIC [3]: 64 µg/mL (≈ 158 µM) | Activity [4]: Not Active | MIC [5]: 64 µg/mL (≈ 158 µM) | MIC [6]: 8 µg/mL | MIC [7]: 8 µg/mL | MIC [8]: 512 µg/mL | MIC [9]: 1020 µg/mL | Activity [10]: Not Active | MIC [11]: 512 µg/mL | MIC [12]: 0.06 µg/mL | MIC [13]: 0.06 µg/mL | MIC [14]: 64 µg/mL | MIC [15]: 16 µg/mL (≈ 39.6 µM) | MIC [16]: 64 µg/mL | MIC [17]: 16 µg/mL (≈ 39.6 µM) | MIC [18]: 16 µg/mL (≈ 39.6 µM) | MIC [19]: 16 µg/mL (≈ 39.6 µM) | MIC [20]: 0.06 µg/mL | inhibition [21]: Active | MIC [22]: 16 µg/mL (≈ 39.6 µM)

O=C(N[C@H](CO)[C@H](O)c1ccc([N+](=O)[O-])cc1)C(Cl)Cl [CHLORAMPHENICOL]
MIC [23]: 2 µg/mL (≈ 6.19 µM)

CC[C@H]1OC(=O)[C@H](C)[C@@H](O[C@H]2C[C@@](C)(OC)[C@@H](O)[C@H](C)O2)[C@H](C)[C@@H](O[C@@H]2O[C@H](C)C[C@H](N(C)C)[C@H]2O)[C@](C)(O)C[C@@H](C)C(=O)[C@H](C)[C@@H](O)[C@]1(C)O [ERYTHROMYCIN]
MIC [23]: 4 µg/mL (≈ 5.45 µM)

CC1CN(C(=O)c2cc3c(OCc4ccc([N+](=O)[O-])cc4)cccc3c3c2CCC(C)(C)O3)CC(C)O1 (stereo unspecified)
MIC [3]: > 128 µg/mL | MIC [5]: > 512 µg/mL
